Experimental data reported in ChEMBL document CHEMBL1125185, “Nonpeptide angiotensin II receptor antagonists: the discovery of a series of N-(biphenylylmethyl)imidazoles as potent, orally active antihypertensives” (J Med Chem, 1991).
Activity calls are given as the source filed them. The rule behind the calls is not given here.

Assays:
[1] = target: T1, Angiotensin II receptor (Rattus norvegicus, UniProt P29089+P25095+P35351); assay: Inhibition of radioligand [3H]angiotensin II binding to angiotensin II receptor of rat adrenal cortical membrane
T1 sequence (P29089 whole entry): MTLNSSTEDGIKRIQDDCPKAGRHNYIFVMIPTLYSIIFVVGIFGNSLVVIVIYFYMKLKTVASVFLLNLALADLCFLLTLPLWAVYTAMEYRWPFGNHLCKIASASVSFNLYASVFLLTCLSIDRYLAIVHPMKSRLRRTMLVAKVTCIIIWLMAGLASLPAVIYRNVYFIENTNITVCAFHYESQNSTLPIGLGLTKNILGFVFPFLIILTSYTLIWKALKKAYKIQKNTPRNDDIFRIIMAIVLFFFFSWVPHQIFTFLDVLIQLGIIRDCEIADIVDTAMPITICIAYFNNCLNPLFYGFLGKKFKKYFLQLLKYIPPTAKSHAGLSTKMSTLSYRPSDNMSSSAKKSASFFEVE
T1 sequence (P25095 whole entry): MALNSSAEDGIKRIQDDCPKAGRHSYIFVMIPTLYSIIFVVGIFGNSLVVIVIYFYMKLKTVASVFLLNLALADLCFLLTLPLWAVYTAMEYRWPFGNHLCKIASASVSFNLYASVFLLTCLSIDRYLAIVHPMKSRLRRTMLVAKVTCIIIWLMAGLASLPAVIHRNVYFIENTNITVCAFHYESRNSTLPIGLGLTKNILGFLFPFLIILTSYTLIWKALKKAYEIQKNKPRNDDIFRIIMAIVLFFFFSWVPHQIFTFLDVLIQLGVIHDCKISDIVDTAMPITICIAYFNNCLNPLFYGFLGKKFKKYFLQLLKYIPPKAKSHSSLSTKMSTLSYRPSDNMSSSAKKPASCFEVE
T1 sequence (P35351 whole entry): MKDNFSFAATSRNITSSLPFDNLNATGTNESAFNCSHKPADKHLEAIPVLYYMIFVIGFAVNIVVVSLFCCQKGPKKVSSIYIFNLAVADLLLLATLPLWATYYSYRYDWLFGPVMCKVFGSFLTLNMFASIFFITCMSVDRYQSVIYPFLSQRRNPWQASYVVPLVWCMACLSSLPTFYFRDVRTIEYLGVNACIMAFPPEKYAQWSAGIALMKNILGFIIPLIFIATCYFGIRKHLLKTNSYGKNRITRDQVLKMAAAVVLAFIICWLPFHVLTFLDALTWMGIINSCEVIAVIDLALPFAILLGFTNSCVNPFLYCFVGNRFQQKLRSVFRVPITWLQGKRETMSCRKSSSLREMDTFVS
Outline: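 Rat adrenal cortical microsomes came from male Sprague-Dawley CD rats (300-400 g) and were prepared at 4 °C in sucrose/EDTA/Tris pH 7.4. Samples were filtered and counted, in duplicate. Specific binding was defined with 1 µM unlabeled AII. IC50 was taken from the linear portion of the displacement curve.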

[2] = system: Rattus norvegicus; assay: Blood pressure lowering activity in renal hypertensive rats after peroral administration; assay type: functional
Outline: (§1)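 Conscious male Sprague-Dawley CD rats, six days after left renal artery ligation and with jugular and carotid cannulae, were dosed by oral gavage at 1-100 mg/kg (4-6 rats/dose). Mean arterial pressure was monitored for 3 h.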

[3] = system: Rattus norvegicus; assay: Blood pressure lowering activity in renal hypertensive rats after intravenous administration; assay type: functional
Outline: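 Male Sprague-Dawley CD rats had the left renal artery ligated under hexobarbital (100 mg/kg ip). Six days later the jugular vein and carotid artery were cannulated under hexobarbital (90 mg/kg ip). Compound was given intravenously to the conscious hypertensive rats while mean arterial pressure was recorded.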

[4] = system: Rattus norvegicus; assay: Blood pressure lowering activity in renal hypertensive rats after peroral administration; Inactive indicates fail to cause significant drop in blood pressure even at 100 mg/kg (in vivo); assay type: functional, organism-based; set-up: dose 100 mg/kg; outline: as §1
[5] = Ionization constant for the compound; assay type: physicochemical, Rattus norvegicus

Compound	IC50 [1]	pKa [5]	Activity [2]	Activity [3]	Activity [4]
CCCCc1nc(Cl)c(CO)n1Cc1ccc(-c2ccccc2NC(=O)C(F)(F)F)cc1	–	9.5	–	10 mg/kg	inactive
CCCCCCc1nc(Cl)c(CO)n1Cc1ccc(-c2ccccc2C(=O)O)cc1	–	–	–	10 mg/kg	inactive
CCCCc1nc(Cl)c(CO)n1Cc1ccc(-c2ccccc2-c2[nH]nnc2C#N)cc1	280 nM	–	>10 mg/kg	>1 mg/kg	–
CCCCc1nc(Cl)c(COC)n1Cc1ccc(-c2ccccc2NS(=O)(=O)C(F)(F)F)cc1	–	4.5	100 mg/kg	10 mg/kg	–
CCCCc1nc(Cl)c(CO)n1Cc1ccc(-c2ccccc2NS(=O)(=O)C(F)(F)F)cc1	–	4.5	100 mg/kg	10 mg/kg	–
CCCCc1nc(Cl)c(CNC(=O)NC)n1Cc1ccc(-c2ccccc2C(=O)O)cc1	240 nM	–	–	10 mg/kg	inactive
CCCCc1nc(Br)c(CO)n1Cc1ccc(-c2ccccc2-c2nn[nH]n2)cc1	–	–	3 mg/kg	0.3 mg/kg	–
CCCCc1nc(Cl)c(C(=O)OC)n1Cc1ccc(-c2ccccc2C(=O)O)cc1	340 nM	–	100 mg/kg	10 mg/kg	–
CCCCc1nc(Cl)c(CO)n1Cc1ccc(-c2ccc(C(=O)O)cc2)cc1	–	–	–	>10 mg/kg	inactive
CCCCc1nc(Br)c(CO)n1Cc1ccc(-c2ccccc2C(=O)O)cc1	90 nM	–	30 mg/kg	3 mg/kg	–
CCCCc1nc(Cl)c(COC)n1Cc1ccc(-c2ccccc2-c2nn[nH]n2)cc1	–	6	3 mg/kg	1 mg/kg	–
CCCCc1nc(I)c(CO)n1Cc1ccc(-c2ccccc2-c2nn[nH]n2)cc1	–	–	10 mg/kg	1 mg/kg	–
CCCCc1nc(Cl)c(C(N)=O)n1Cc1ccc(-c2ccccc2C(=O)O)cc1	150 nM	–	100 mg/kg	10 mg/kg	–
CCCCc1nc(Cl)c(COC)n1Cc1ccc(-c2ccccc2C(=O)Nc2nn[nH]n2)cc1	–	–	–	10 mg/kg	–
CCCCc1nc(Cl)c(CO)n1Cc1ccc(-c2cccc(C)c2C(=O)O)cc1	1900 nM	–	10 mg/kg	3 mg/kg	–
CCCCc1nc(Cl)c(CO)n1Cc1ccc(-c2c(OC)cccc2C(=O)O)cc1	3000 nM	–	100 mg/kg	10 mg/kg	–
CCCCc1nc(Cl)c(COC(C)=O)n1Cc1ccc(-c2ccccc2C(=O)O)cc1	–	–	100 mg/kg	10 mg/kg	–
CCCCc1nc(Cl)c(CNC(=O)OC23C[C@H]4C[C@@H](C2)C[C@@H](C3)C4)n1Cc1ccc(-c2ccccc2C(=O)O)cc1	600 nM	–	30 mg/kg	3 mg/kg	–
O=C(O)c1ccccc1-c1ccc(Cn2c(-c3ccccc3)nc(Cl)c2CO)cc1	–	–	100 mg/kg	10 mg/kg	–
CCCCc1nc(Cl)c(CO)n1Cc1ccc(-c2ccccc2-c2n[nH]c(C(F)(F)F)n2)cc1	370 nM	–	10 mg/kg	1 mg/kg	–
CCCCc1nc(Cl)c(/C=N/NS(=O)(=O)c2ccccc2)n1Cc1ccc(-c2ccccc2-c2nn[nH]n2)cc1	660 nM	–	30 mg/kg	3 mg/kg	–
CCCCc1nc(Cl)c(C=O)n1Cc1ccc(-c2ccccc2-c2[nH]nnc2F)cc1	13000 nM	–	–	>10 mg/kg	inactive
CCCCc1nc(Cl)c(CO)n1Cc1ccc(-c2ccccc2C(N)=O)cc1	35000 nM	–	–	–	–
CCCCc1nc(Cl)c(C(=O)N(C)C)n1Cc1ccc(-c2ccccc2C(=O)O)cc1	1300 nM	–	10 mg/kg	10 mg/kg	–
CCCCc1nc(Cl)c(CNC(=O)OC)n1Cc1ccc(-c2ccccc2C(=O)O)cc1	250 nM	–	30 mg/kg	3 mg/kg	–
CCCCc1nc(Cl)c(CN)n1Cc1ccc(-c2ccccc2C(=O)O)cc1	3200 nM	–	–	–	–
CCCCc1nc(Cl)c(C=O)n1Cc1ccc(-c2ccccc2-c2nn[nH]n2)cc1	20 nM	–	3 mg/kg	0.3 mg/kg	–
CCCCc1nc(Cl)c(CO)n1Cc1ccc(-c2cccc(C(=O)O)c2)cc1	–	–	100 mg/kg	45 mg/kg	–

Further lines, with some results ahead:

IC50 [1]	pKa [5]	Compound	Activity [2]	Activity [3]	Activity [4]
1700 nM	–	CCc1nc(Cl)c(CO)n1Cc1ccc(-c2ccccc2C(=O)O)cc1	100 mg/kg	10 mg/kg	–
260 nM	7	CCCCc1nc(Cl)c(CO)n1Cc1ccc(-c2ccccc2-c2[nH]nnc2C(=O)OC)cc1	>10 mg/kg	>1 mg/kg	–
3000 nM	–	CCCCc1nc(Cl)c(CNC(=O)Nc2cccc3ccccc23)n1Cc1ccc(-c2ccccc2C(=O)O)cc1	–	10 mg/kg	inactive
> 1000 nM	–	CCCCc1nc(Cl)c(C=O)n1Cc1ccc(-c2cccc(-c3nn[nH]n3)c2)cc1	30 mg/kg	>10 mg/kg	–
60 nM	–	CCCCc1nc(Cl)c(CNC(=O)OC)n1Cc1ccc(-c2ccccc2-c2nn[nH]n2)cc1	>10 mg/kg	1 mg/kg	–
700 nM	–	CCCCc1nc(Cl)c(CNC(=O)NC(C)c2cccc3ccccc23)n1Cc1ccc(-c2ccccc2C(=O)O)cc1 (stereo unspecified)	–	>10 mg/kg	inactive
61 nM	–	CCCCc1nc(I)c(CO)n1Cc1ccc(-c2ccccc2C(=O)O)cc1	100 mg/kg	10 mg/kg	–
200 nM	–	CCCCc1nc(Cl)c(CNC(=O)OCC)n1Cc1ccc(-c2ccccc2C(=O)O)cc1	100 mg/kg	10 mg/kg	–
290 nM	–	CCCCc1nc(Cl)c(/C=N/NC2=NCCN2)n1Cc1ccc(-c2ccccc2-c2nn[nH]n2)cc1	30 mg/kg	3 mg/kg	–
160 nM	–	CCCc1nc(Cl)c(CO)n1Cc1ccc(-c2ccccc2C(=O)O)cc1	30 mg/kg	3 mg/kg	–
980 nM	–	CCCCCc1nc(Cl)c(CO)n1Cc1ccc(-c2ccccc2C(=O)O)cc1	30 mg/kg	3 mg/kg	–
270 nM	–	CCCCc1ncc(CO)n1Cc1ccc(-c2ccccc2C(=O)O)cc1	–	10 mg/kg	inactive
62 nM	–	CCCCc1nc(C(F)(F)F)c(CO)n1Cc1ccc(-c2ccccc2C(=O)O)cc1	30 mg/kg	3 mg/kg	–
–	5	CCCCc1nc(Cl)c(COC)n1Cc1ccc(-c2ccccc2C(=O)O)cc1	100 mg/kg	10 mg/kg	–
260 nM	–	CCCCc1nc([N+](=O)[O-])c(CO)n1Cc1ccc(-c2ccccc2C(=O)O)cc1	–	10 mg/kg	inactive
390 nM	–	C=CCOC(=O)NCc1c(Cl)nc(CCCC)n1Cc1ccc(-c2ccccc2C(=O)O)cc1	100 mg/kg	10 mg/kg	–
410 nM	–	CCCCc1nc(Cl)c(C(O)c2ccccc2)n1Cc1ccc(-c2ccccc2-c2nn[nH]n2)cc1 (stereo unspecified)	>30 mg/kg	3 mg/kg	–
300 nM	–	CCCCc1nc(Cl)c(COC)n1Cc1ccc(-c2ccccc2Cc2nnn[nH]2)cc1	100 mg/kg	10 mg/kg	–
